Laboratory results published in the EternaBench riboswitch data.

Tested on: MS2 coat protein
Experiment: apparent Kd, MS2 coat protein; higher = weaker binding; RNA-MaP array; FMN 200 µM where present
In short: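 Designs were transcribed by stalled E. coli RNA polymerase on Illumina sequencing-chip clusters. They were titrated with SNAP-549-labelled MS2 coat protein from 0.7 or 1.5 nM, doubling to 3 µM, without and then with constant ligand. Buffer: 100 mM Tris-HCl pH 7.5, 80 mM KCl, 4 mM MgCl2, BSA, DTT, yeast tRNA, Tween-20. Green signal was normalised to red-channel RNA signal and control-cluster median Fmax. Apparent Kd is the median of filtered per-cluster binding-curve fits.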

[1] = designed as: ON switch for flavin mononucleotide, no ligand
[2] = ligand present: flavin mononucleotide, designed as: ON switch for flavin mononucleotide
[3] = designed as: OFF switch for flavin mononucleotide, no ligand
[4] = ligand present: flavin mononucleotide, designed as: OFF switch for flavin mononucleotide

GGGUGGCGUACAGGAUAUGUGGUACAUGAGGAUCACCCAUGUGCAUAUGAUGUUCGUGUGUCAUCAUAGAAGGGUACGUCGCUA
apparent Kd [1]: 0.0912 µM | apparent Kd [2]: 0.0592 µM

GGUAAAGGCAGCCUCUACCCUGCACAUGAGGAUCACCCAUGUAAGGAUAUCGCCGCGGUAAUGGUCGAGAAGGUAUAUCGGGUU
apparent Kd [3]: 0.0159 µM | apparent Kd [4]: 0.0466 µM

GGUACCAACACAGGAUAUGCUAUCCUUUGGGUAGCAGAAGGGUGAAACAUGAGGAUCACCCAUGUGGUGCCAGGGCGUGAGCCC
apparent Kd [1]: 1.46 µM | apparent Kd [2]: 0.0962 µM

GGUACCAUCACAGGAUAUGCUUUUCUUUGGGAAGCAGAAGGGUGUAACAUGAGGAUCACCCAUGUGGUGCCAGGGCGUGAGCCC
apparent Kd [1]: 0.182 µM | apparent Kd [2]: 0.0147 µM

GGUACUAUCACAGGAUAUGCUUUCCUUUGGGAAGCAGAAGGGUGUAACAUGAGGAUCACCCAUGUGGUGCCAGGGCGUGGGCCC
apparent Kd [1]: 0.154 µM | apparent Kd [2]: 0.017 µM

GGUACUCAAAGAGUACCAAAACGAACAUGAGGAUCACCCAUGUAGGAUAUGCUACUCAAAGAGUAGCAGAAGGACAUGUGCCUA
apparent Kd [4]: 0.122 µM

GGUACUCAAAGAGUACCAAUACGAACAUGAGGAUCACCCAUGUAGGAUAUGCUACUCAAAGAGUAGCAGAAGGACAUGUGCUUA
apparent Kd [3]: 0.0259 µM | apparent Kd [4]: 0.135 µM

GGUACUCAAAGAGUACCAAUACGAACAUGAGGAUCACCCAUGUAGGAUAUGCUACUCAAAGAGUAGCAGAAGGACGUGUGCCUU
apparent Kd [3]: 0.0214 µM | apparent Kd [4]: 0.0424 µM

GGUACUCAAAGAGUACCAAUACGAACAUGAGGAUCACCCAUGUAGGAUAUGCUACUCAAAGAGUAGCAGAAGGAUAUGAUGUAU
apparent Kd [3]: 0.0397 µM | apparent Kd [4]: 0.0449 µM

GGUACUCAAAGAGUACCAAUACGAACAUGAGGAUCACCCAUGUAGGAUAUGCUAUGCAAAGCAUAGCAGAAGGACAUGUGCCUU
apparent Kd [3]: 0.0417 µM | apparent Kd [4]: 0.276 µM

GGUACUCAAAGAGUACCAAUACGUACAUGAGGAUCACCCAUGUAGGAUAUGCUACUCAAAGAGUAGCAGAAGGACAUGUGCCUA
apparent Kd [3]: 0.0127 µM | apparent Kd [4]: 0.031 µM

GGUACUCAAAGAGUACUUGGUCGAACAUGAGGAUCACCCAUGUAGGAUAUGCAAAGCUAGAAGUAGCAGAAGGACAUGUGCAGC
apparent Kd [3]: 0.0144 µM | apparent Kd [4]: 0.0221 µM

GGUAGCAACACAGGAUAUGCUAUCCUUUGGGUAGCAGAAGGGUGAAACAUGAGGAUCACCCAUGUGCUGCCAGGGCGUGAGCCC
apparent Kd [1]: 1.8 µM | apparent Kd [2]: 0.136 µM

GGUCCAUCAUGAGGAUAUGGCACCUUAUUGGUGCCAGAAGGCAUGUCUAUAGACAUGAGGAUCACCCAUGUAAUAAAAUGGACC
apparent Kd [1]: 0.571 µM | apparent Kd [2]: 0.0615 µM

GGUCGGAGCAGAGGAUAUACAUGAGGAUCACCCAUGUAAUAAAGUGAAGCCUGGAAACAGGCAAUGUAGAAGGCUGCUCCGACA
apparent Kd [3]: 0.0108 µM | apparent Kd [4]: 0.0706 µM

GGUCGUCCCAUUAACAUGAGGAUCACCCAUGUCAAAAGACAUGAGGAUAUGGUACCUAAUUGGUACCAGAAGGCAUGGACGACC
apparent Kd [1]: 1.21 µM | apparent Kd [2]: 0.115 µM

GGUGAGUGAGGAUAUCCAGGUCCUGACAUGAGGAUCACCCAUGUAUACGUCACGUGCGGAGGAGAAGGCACAAUAA
apparent Kd [3]: 0.0911 µM | apparent Kd [4]: 0.297 µM

GGUGCAAUGUAGAAGGCAGAUCUGAUUCAGAUCUGAGGAUAUACAUGAGGAUCACCCAUGUUAUGCACCAGCACGAGAGUGCAA
apparent Kd [3]: 0.00657 µM | apparent Kd [4]: 0.0126 µM

GGUGCACGCACAGGAUAUCCGGCGGAGCUCGUCGGAGAAGGGUGACAUGAGGAUCACCCAUGUACGUGCAACUUAGUUUAAGAG
apparent Kd [1]: 0.02 µM | apparent Kd [2]: 0.019 µM

GGUGCACGCACAGGAUAUCCGGCGGAGCUCGUCGGAGAAGGGUGACAUGAGGAUCACCCAUGUACGUGCAAUCCAGUUUGAGAG
apparent Kd [1]: 0.0238 µM | apparent Kd [2]: 0.0283 µM

GGUGCGCCAAGCCUUAAGACCGAACAUGAGGAUCACCCAUGUGAGGAUAUGACAGACGAAAGAAGUCAGAAGGCAUAAGGGUGG
apparent Kd [3]: 0.00712 µM | apparent Kd [4]: 0.0101 µM

GGUGCGUUUGUGAGGAUAUGCUGGUCCUUGGAUCAGCAGAAGGCACAUGAGGAUCACCCAUGUGGUGUCCGUCC
apparent Kd [3]: 0.222 µM | apparent Kd [4]: 0.117 µM

GGUGCGUUUGUGAGGAUAUGCUGGUCCUUGGUUCGGCAGAAGGCACAUGAGGAUCACCCAUGUGGUGUCGUGCC
apparent Kd [3]: 0.0351 µM | apparent Kd [4]: 0.0775 µM

GGUGUGCAGCAGGAUAUCCAUCCGCGGUAUGGUGGAGAAGGGCUGACAUGAGGAUCACCCAUGUGCGUCCUAGG
apparent Kd [3]: 0.0403 µM | apparent Kd [4]: 0.133 µM

GGUUGACAAAGUCAACCUUAACGAACAUGAGGAUCACCCAUGUAGGAUAUGCUACUCAAAGAGUAGCAGAAGGACAUGUGCCUU
apparent Kd [3]: 0.033 µM | apparent Kd [4]: 0.278 µM

GGUUGGCGAGGAUAUACAUGAGGAUCACCCAUGUGGUCCUGAGAUAGAAUAGACCUUUGUAGAAGGCGCGGGUC
apparent Kd [3]: 0.172 µM | apparent Kd [4]: 0.136 µM

GGUUGGCGAGGAUAUACAUGAGGAUCACCCAUGUGGUCCUGUGGCUGAUCUUGCCUUUGUAGAAGGCGCGGAUC
apparent Kd [3]: 0.0497 µM | apparent Kd [4]: 0.0536 µM

GGUUGGCGAGGAUAUACAUGAGGAUCACCCAUGUGGUCCUGUGGCUGGUAAAACCUUUGUAGAAGGCGCGGGUC
apparent Kd [3]: 0.215 µM | apparent Kd [4]: 0.24 µM

GGUUGUCAAAGACAACCUUAACGAACAUGAGGAUCACCCAUGUAGGAUAUGCUACUCAAAGAGUAGCAGAAGGACAUGUGUCUU
apparent Kd [3]: 0.0308 µM | apparent Kd [4]: 0.156 µM

GGUUGUCAUAGUCAUCCUUUCCGUACAUGAGGAUCACCCAUGUAGGAUAUGCUACUCACAGUGUAGCAGAAGGGCGUGUGUCUU
apparent Kd [3]: 0.0166 µM | apparent Kd [4]: 0.0175 µM

GUAAAGUGAGGAUAUGGUAAAGUAAGUAUGUAGUAAGUAAUCCAGAAGGCACAUGAGGAUCACCCAUGUAAAUG
apparent Kd [3]: 0.03 µM | apparent Kd [4]: 0.0323 µM

GUAAAUCAUGUAGGAUAUGCAUGGCGAAGCUACGCAGAAGGACAUGAGGAUCACCCAUGUCUGUCCGUCUGCGUACAGACGGAC
apparent Kd [3]: 0.0256 µM | apparent Kd [4]: 0.17 µM

GUAACAUGAGGAUCACCCAUGUAUAGAACACUCAAUAGAUCUGAGGAUAUAGUAGAAUUUACAUACUAGAAGGCAGUGGGUACA
apparent Kd [1]: 0.0552 µM | apparent Kd [2]: 0.0296 µM

GUAACAUGAGGAUCACCCAUGUAUAGAACACUCAAUAGAUCUGAGGAUAUAGUGGAAUUUACACACUAGAAGGCAGUGGGUACA
apparent Kd [1]: 0.0539 µM | apparent Kd [2]: 0.0319 µM

GUAACAUGAGGAUCACCCAUGUCGUGCUAGAUGAGUUCUGGUGAGGAUAUACAUGGUAAAUAACUGUAGAAGGCGCUGGGUACA
apparent Kd [1]: 0.132 µM | apparent Kd [2]: 0.105 µM

GUAAUUAAGAGAGGAUAUUGACAUGAGGAUCACCCAUGUAUUUGGGAGUGUUUACUGAAUUCUUACGAGAAGGCUUUUAAAUAC
apparent Kd [3]: 0.0892 µM | apparent Kd [4]: 0.178 µM

GUACAGAAGGAGAAGGGCUAGGAGGUCCAGCUUAUGUGUGUUGCAACAUGAGGAUCACCCAUGUAGCAGGAUAUCCUUUGUACA
apparent Kd [3]: 0.0411 µM | apparent Kd [4]: 0.44 µM

GUACAGAUCACAGGAUAUCACGUCGUUUAGACGUGAGAAGGGUGAUCACACAUGAAUAUUAAUACAUGAGGAUCACCCAUGUAC
apparent Kd [1]: 0.036 µM | apparent Kd [2]: 0.0977 µM

GUACAGUAGUGAGGAUAUACGAGAUCGAUAGAUCGGCGAUCCAAUAAUACAUGAGGAUCACCCAUGUAGAAGGCACUUCUGUAC
apparent Kd [3]: 0.00769 µM | apparent Kd [4]: 0.113 µM

GUACAGUAGUGAGGAUAUACGAGAUCGAUAGAUCGGCGAUCCAUAUAUACAUGAGGAUCACCCAUGUAGAAGGCACUUCUGUAC
apparent Kd [3]: 0.0077 µM | apparent Kd [4]: 0.104 µM

GUACAUACAAAGUUACAUGAGGAUCACCCAUGUUUAUUGGGAAGAAGGGUAACAUUAUUAGAUGUAUAGGAUAUUUCACAAUUG
apparent Kd [1]: 0.511 µM | apparent Kd [2]: 0.316 µM

GUACUGUAGUGAGGAUAUACGAGAUCGAUAGAUCGGCGAUCCAUUAAUACAUGAGGAUCACCCAUGUAGAAGGCACUUCAGUAC
apparent Kd [3]: 0.00625 µM | apparent Kd [4]: 0.0784 µM

GUACUGUAGUGAGGAUAUACGAGUACGAUAGUACGGCGAUCCAUUUAUACAUGAGGAUCACCCAUGUAGAAGGCACUUCAGUAC
apparent Kd [3]: 0.00609 µM | apparent Kd [4]: 0.0616 µM

GUACUGUAGUGAGGAUAUACGAGUGCGAUAGCACGGCGAUCCAAUUAUACAUGAGGAUCACCCAUGUAGAAGGCACUUCAGUAC
apparent Kd [3]: 0.00904 µM | apparent Kd [4]: 0.041 µM

GUAGAGUAAGGAUAUAGAGAAUAGGAUAGAAUGGUUAGAAUCUAGAAGGUACAUGAGGAUCACCCAUGUAAUGU
apparent Kd [3]: 0.0219 µM | apparent Kd [4]: 0.0198 µM

GUAGAGUAAGGAUAUCGAGAAUAGGAUAGAAUGGAUAGAAUCGAGAAGGUACAUGAGGAUCACCCAUGUAAUGU
apparent Kd [3]: 0.0203 µM | apparent Kd [4]: 0.0186 µM

GUAGAGUAAGGAUAUGGUGAAUAGGAUAGAAUGGUUAGAAAUCAGAAGGUACAUGAGGAUCACCCAUGUAAUGU
apparent Kd [3]: 0.023 µM | apparent Kd [4]: 0.0224 µM

GUAGAGUAAGGAUAUUGUGAAUAGGAUAGAAUGGUUAGAAGCAAGAAGGUACAUGAGGAUCACCCAUGUAAUGU
apparent Kd [3]: 0.0225 µM | apparent Kd [4]: 0.0236 µM

GUAGAGUAGUGAGGAUAUACGAGCACGAUAGUGCGGCGAUCCAAUAAUACAUGAGGAUCACCCAUGUAGAAGGCACUUCUCUAC
apparent Kd [3]: 0.00743 µM | apparent Kd [4]: 0.0812 µM

GUAGCAACAUGAGGAUCACCCAUGUAGGAUAUCGCUAUUGUAAUCAUGAAACAUGAUUACAAUAGCGAGAAGGACAUAAGCUAC
apparent Kd [3]: 0.00667 µM | apparent Kd [4]: 0.00884 µM

GUAGCAUAAUCAGGAUAUUCAGAGAAUAAAUAAACAUGAGGAUCACCCAUGUGGCGAAAGCCUAGGGAGAAGGGAUAAUGCUAC
apparent Kd [1]: 0.118 µM | apparent Kd [2]: 0.0248 µM

GUAGCAUAAUUAGGAUAUUCAGCGAAUAGAUUGACAUGAGGAUCACCCAUGUGGCGAAAGCCGAGGGAGAAGGGAUAAUGCUAC
apparent Kd [1]: 0.157 µM | apparent Kd [2]: 0.0611 µM

GUAGCAUACCAAGGAUAUUUAGGGCUUUGAUAGACAUGAGGAUCACCCAUGUGGCGUUAGUCAAGGGAGAAGGUGGUAUGCUAC
apparent Kd [1]: 0.0226 µM | apparent Kd [2]: 0.0145 µM

GUAGCAUACCGAGGAUAUUCAUACAGGAAACUGACAUGAGGAUCACCCAUGUGGCGAAAGCCUUGGGAGAAGGCGGAAUGCUAC
apparent Kd [1]: 0.637 µM | apparent Kd [2]: 0.0284 µM

GUAGCAUACCGAGGAUAUUCAUAUCGGAAACGAACAUGAGGAUCACCCAUGUGGCGAAAGCCUUGGGAGAAGGCGGAAUGCUAC
apparent Kd [1]: 0.589 µM | apparent Kd [2]: 0.0245 µM
